Experimental data published in ChEMBL document CHEMBL3822363, “Chemoenzymatic synthesis and antileukemic activity of novel C9- and C14-functionalized parthenolide analogs” (Bioorg Med Chem, 2016).

Assay: Cytotoxicity against in human umbilical cord cells assessed as inhibition of colony formation after 24 hrs by microscopic analysis
Type: cell-based
Settings: not given

SMILES | IC50 [µM]
C=C1C(=O)O[C@H]2[C@H]1C[C@H](OC(C(=O)OCC)c1ccc(C(F)(F)F)cc1)/C(C)=C/CC[C@@]1(C)O[C@@H]21 (stereo in doubt; 22a) | 13.2
C=C1C(=O)O[C@H]2[C@H]1C[C@H](OC(C(=O)OCC)c1ccc(C(F)(F)F)cc1)/C(C)=C/CC[C@@]1(C)O[C@@H]21 (stereo in doubt; 22b) | 2.4
C=C1C(=O)O[C@@H]2[C@@H]1CC/C(COC(C(=O)OCC)c1ccc(C(F)(F)F)cc1)=C/CC[C@]1(C)O[C@H]21 (stereo in doubt; 23b) | 4.6
C=C1C(=O)O[C@H]2[C@H]1C[C@H](OC(C(=O)OCc1ccccc1)c1ccccc1)/C(C)=C/CC[C@@]1(C)O[C@@H]21 (stereo in doubt; 25a) | 31.6
C=C1C(=O)O[C@H]2[C@H]1C[C@H](OC(C(=O)OCc1ccccc1)c1ccccc1)/C(C)=C/CC[C@@]1(C)O[C@@H]21 (stereo in doubt; 25b) | 5
C=C1C(=O)O[C@H]2[C@H]1CC/C(COC(C(=O)OCc1ccccc1)c1ccccc1)=C/CC[C@@]1(C)O[C@@H]21 (stereo in doubt; 26b) | 5.4

Same assay, conditions: Homo sapiens, 24 h

SMILES | IC50 [µM]
C=C1C(=O)O[C@@H]2[C@H]3O[C@]3(C)CC/C=C(\C)CC[C@@H]12 | 12.5
C=C1C(=O)O[C@@H]2[C@@H]1CC/C(COC(C(=O)OCC)c1ccc(C(F)(F)F)cc1)=C/CC[C@]1(C)O[C@H]21 (stereo in doubt; 23a) | 7.5
C=C1C(=O)O[C@H]2[C@H]1CC/C(COC(C(=O)OCc1ccccc1)c1ccccc1)=C/CC[C@@]1(C)O[C@@H]21 (stereo in doubt; 26a) | 6.2

Assay: Cytotoxicity against patient-derived primary AML01 cells assessed as reduction in cell viability after 24 hrs by Annexin V/7-AAD staining based flow cytometry
Type: functional, Homo sapiens
Settings: Homo sapiens, AML01, 24 h; read-out: LC50 (the source's name)
Outline: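 Patient AML mononuclear cells were isolated on a Ficoll gradient, cryopreserved, and thawed (viability 40–70%). They were held ≥1 h in serum-free IMDM with 20% BIT 9500, LDL, β-mercaptoethanol and pen/strep before compound. Exposure used ≥3 doses from a DMSO stock for 24 h at 37 °C with 5% CO2. Annexin V/7-AAD flow cytometry gave the % nonapoptotic cells.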

SMILES | CC50 [µM]
C=C1C(=O)O[C@H]2[C@H]1CC/C(COC(C(=O)OCCN1CCCC1)c1ccccc1)=C/CC[C@@]1(C)O[C@@H]21 (stereo partly specified) | 23.6
C=C1C(=O)O[C@H]2[C@H]1C[C@H](OC(C(=O)OCCN1CCOCC1)c1ccccc1)/C(C)=C/CC[C@@]1(C)O[C@@H]21 (stereo partly specified) | 40
C=C1C(=O)O[C@H]2[C@H]1CC/C(COC(C(=O)OCCN1CCOCC1)c1ccccc1)=C/CC[C@@]1(C)O[C@@H]21 (stereo partly specified) | 22.4
C=C1C(=O)O[C@H]2[C@H]1CC/C(COC(=O)c1cc(-c3ccc(Br)cc3)n[nH]1)=C/CC[C@@]1(C)O[C@@H]21 | 2.2
C=C1C(=O)O[C@@H]2[C@H]3O[C@]3(C)CC/C=C(\C)CC[C@@H]12 | 6.1
C=C1C(=O)O[C@@H]2[C@@H]1CC/C(COC(C(=O)OCC)c1ccc(OC)cc1)=C/CC[C@]1(C)O[C@H]21 (stereo partly specified) | 8.5
C=C1C(=O)O[C@H]2[C@H]1C[C@H](OC(C(=O)OCC)c1ccc(C(F)(F)F)cc1)/C(C)=C/CC[C@@]1(C)O[C@@H]21 (stereo in doubt; 22a) | 3.4
C=C1C(=O)O[C@@H]2[C@@H]1CC/C(COC(C(=O)OCC)c1ccc(C(F)(F)F)cc1)=C/CC[C@]1(C)O[C@H]21 (stereo in doubt; 23a) | 2.5
C=C1C(=O)O[C@H]2[C@H]1C[C@H](OC(C(=O)OCc1ccccc1)c1ccccc1)/C(C)=C/CC[C@@]1(C)O[C@@H]21 (stereo in doubt; 25a) | 5.1
C=C1C(=O)O[C@H]2[C@H]1CC/C(COC(C(=O)OCc1ccccc1)c1ccccc1)=C/CC[C@@]1(C)O[C@@H]21 (stereo in doubt; 26a) | 3.2

Same assay, conditions: read-out: LC50 (the source's name)

SMILES | CC50 [µM]
C=C1C(=O)O[C@H]2[C@H]1C[C@H](OC(C(=O)OCC)c1ccccc1)/C(C)=C/CC[C@@]1(C)O[C@@H]21 (stereo in doubt; 18a) | 2.6
C=C1C(=O)O[C@H]2[C@H]1C[C@H](OC(C(=O)OCC)c1ccccc1)/C(C)=C/CC[C@@]1(C)O[C@@H]21 (stereo in doubt; 18b) | 10
C=C1C(=O)O[C@H]2[C@H]1C[C@H](OC(C(=O)OCC)c1ccc(C(F)(F)F)cc1)/C(C)=C/CC[C@@]1(C)O[C@@H]21 (stereo in doubt; 22b) | 2.6
C=C1C(=O)O[C@@H]2[C@@H]1CC/C(COC(C(=O)OCC)c1ccc(C(F)(F)F)cc1)=C/CC[C@]1(C)O[C@H]21 (stereo in doubt; 23b) | 3.1
C=C1C(=O)O[C@H]2[C@H]1C[C@H](OC(C(=O)OCc1ccccc1)c1ccccc1)/C(C)=C/CC[C@@]1(C)O[C@@H]21 (stereo in doubt; 25b) | 3.1
C=C1C(=O)O[C@H]2[C@H]1CC/C(COC(C(=O)OCc1ccccc1)c1ccccc1)=C/CC[C@@]1(C)O[C@@H]21 (stereo in doubt; 26b) | 5.1

Assay: Selectivity ratio of LC50 for human umbilical cord cells to LC50 for patient-derived primary AML01 cells
Type: ADME, cell-based
Settings: read-out: RatioLC50

SMILES | selectivity ratio
C=C1C(=O)O[C@H]2[C@H]1C[C@H](OC(C(=O)OCc1ccccc1)c1ccccc1)/C(C)=C/CC[C@@]1(C)O[C@@H]21 (stereo in doubt; 25b) | 3.5

Assay: Cytotoxicity against human M9-ENL1 cells assessed as reduction in cell viability after 24 hrs by Annexin V/7-AAD staining based flow cytometry
Type: functional
Settings: Homo sapiens, M9-ENL1, 24 h; read-out: LC50 (the source's name)
Outline: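 Lineage-depleted human cord blood cells carrying an MLL-ENL fusion were plated at 10^6 cells/mL. The medium was alpha-MEM with 5% human plasma, 20% FBS, SCF, IL-3, IL-7, FLT3 ligand and pen/strep. Parthenolide was the positive control. Each compound was given at ≥3 doses diluted from a DMSO stock, for 24 h at 37 °C with 5% CO2. Annexin V/7-AAD flow cytometry counted the % double-negative cells. LC50 came from dose curves normalised to untreated cells; runs were in triplicate, mean ± SD.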

SMILES | CC50 [µM]
C=C1C(=O)O[C@H]2[C@H]1C[C@H](OC(=O)c1cn(C)c3ccccc13)/C(C)=C/CC[C@@]1(C)O[C@@H]21 | 3.8
C=C1C(=O)O[C@H]2[C@H]1CC/C(COC(C(=O)OCCN1CCCC1)c1ccccc1)=C/CC[C@@]1(C)O[C@@H]21 (stereo partly specified) | 14.8
C=C1C(=O)O[C@H]2[C@H]1C[C@H](OC(C(=O)OCC)c1ccccc1C(F)(F)F)/C(C)=C/CC[C@@]1(C)O[C@@H]21 (stereo partly specified) | 3.9
C=C1C(=O)O[C@H]2[C@H]1C[C@H](OC(C(=O)OCCN1CCOCC1)c1ccccc1)/C(C)=C/CC[C@@]1(C)O[C@@H]21 (stereo partly specified) | 26.3
C=C1C(=O)O[C@H]2[C@H]1CC/C(COC(C(=O)OCCN1CCOCC1)c1ccccc1)=C/CC[C@@]1(C)O[C@@H]21 (stereo partly specified) | 23.5
C=C1C(=O)O[C@H]2[C@H]1CC/C(COC(=O)c1cc(-c3ccc(Br)cc3)n[nH]1)=C/CC[C@@]1(C)O[C@@H]21 | 2.9
C=C1C(=O)O[C@@H]2[C@H]3O[C@]3(C)CC/C=C(\C)CC[C@@H]12 | 5.4
C=C1C(=O)O[C@@H]2[C@@H]1CC/C(COC(C(=O)OCC)c1ccc(OC)cc1)=C/CC[C@]1(C)O[C@H]21 (stereo partly specified) | 6.4
C=C1C(=O)O[C@H]2[C@H]1C[C@H](OC(C(=O)OCC)c1ccc(C(F)(F)F)cc1)/C(C)=C/CC[C@@]1(C)O[C@@H]21 (stereo in doubt; 22a) | 4.1
C=C1C(=O)O[C@@H]2[C@@H]1CC/C(COC(C(=O)OCC)c1ccc(C(F)(F)F)cc1)=C/CC[C@]1(C)O[C@H]21 (stereo in doubt; 23a) | 3.1
C=C1C(=O)O[C@H]2[C@H]1C[C@H](OC(C(=O)OCc1ccccc1)c1ccccc1)/C(C)=C/CC[C@@]1(C)O[C@@H]21 (stereo in doubt; 25a) | 2.6
C=C1C(=O)O[C@H]2[C@H]1CC/C(COC(C(=O)OCc1ccccc1)c1ccccc1)=C/CC[C@@]1(C)O[C@@H]21 (stereo in doubt; 26a) | 4

Same assay, conditions: read-out: LC50 (the source's name)

SMILES | CC50 [µM]
C=C1C(=O)O[C@H]2[C@H]1C[C@H](OC(C(=O)OCC)c1ccccc1)/C(C)=C/CC[C@@]1(C)O[C@@H]21 (stereo in doubt; 18a) | 2.3
C=C1C(=O)O[C@H]2[C@H]1C[C@H](OC(C(=O)OCC)c1ccccc1)/C(C)=C/CC[C@@]1(C)O[C@@H]21 (stereo in doubt; 18b) | 6.2
C=C1C(=O)O[C@H]2[C@H]1C[C@H](OC(C(=O)OCC)c1ccc(C(F)(F)F)cc1)/C(C)=C/CC[C@@]1(C)O[C@@H]21 (stereo in doubt; 22b) | 3.3
C=C1C(=O)O[C@@H]2[C@@H]1CC/C(COC(C(=O)OCC)c1ccc(C(F)(F)F)cc1)=C/CC[C@]1(C)O[C@H]21 (stereo in doubt; 23b) | 4.1
C=C1C(=O)O[C@H]2[C@H]1C[C@H](OC(C(=O)OCc1ccccc1)c1ccccc1)/C(C)=C/CC[C@@]1(C)O[C@@H]21 (stereo in doubt; 25b) | 3.3
C=C1C(=O)O[C@H]2[C@H]1CC/C(COC(C(=O)OCc1ccccc1)c1ccccc1)=C/CC[C@@]1(C)O[C@@H]21 (stereo in doubt; 26b) | 8

Assay: Solubility of the compound in buffered solutions at neutral pH
Type: physicochemical
Settings: buffer

SMILES | solubility
C=C1C(=O)O[C@H]2[C@H]1CC/C(COC(C(=O)OCCN1CCCC1)c1ccccc1)=C/CC[C@@]1(C)O[C@@H]21 (stereo partly specified) | soluble
C=C1C(=O)O[C@H]2[C@H]1C[C@H](OC(C(=O)OCCN1CCOCC1)c1ccccc1)/C(C)=C/CC[C@@]1(C)O[C@@H]21 (stereo partly specified) | soluble
C=C1C(=O)O[C@H]2[C@H]1CC/C(COC(C(=O)OCCN1CCOCC1)c1ccccc1)=C/CC[C@@]1(C)O[C@@H]21 (stereo partly specified) | soluble

Assay: Cytotoxicity against human umbilical cord cells assessed as reduction in cell viability after 24 hrs by DAPI staining based flow cytometry
Settings: 24 h, read-out: LC50 (the source's name)
Outline: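 Donor cord blood was obtained within 48 h of collection. Mononuclear cells were Ficoll-isolated and cultured without cryopreservation. They were treated for 24 h in serum-free IMDM/BIT medium at 37 °C with 5% CO2, then stained for CD45, CD34 and DAPI. The % CD34+CD45dim cells in the DAPI-negative gate was compared with vehicle-treated samples.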

SMILES | CC50 [µM]
C=C1C(=O)O[C@H]2[C@H]1C[C@H](OC(C(=O)OCC)c1ccc(C(F)(F)F)cc1)/C(C)=C/CC[C@@]1(C)O[C@@H]21 (stereo in doubt; 22b) | 2.7
C=C1C(=O)O[C@@H]2[C@@H]1CC/C(COC(C(=O)OCC)c1ccc(C(F)(F)F)cc1)=C/CC[C@]1(C)O[C@H]21 (stereo in doubt; 23a) | 5.4
C=C1C(=O)O[C@H]2[C@H]1C[C@H](OC(C(=O)OCc1ccccc1)c1ccccc1)/C(C)=C/CC[C@@]1(C)O[C@@H]21 (stereo in doubt; 25b) | 10.9
C=C1C(=O)O[C@H]2[C@H]1CC/C(COC(C(=O)OCc1ccccc1)c1ccccc1)=C/CC[C@@]1(C)O[C@@H]21 (stereo in doubt; 26a) | 3.7
C=C1C(=O)O[C@H]2[C@H]1CC/C(COC(C(=O)OCc1ccccc1)c1ccccc1)=C/CC[C@@]1(C)O[C@@H]21 (stereo in doubt; 26b) | 5.5

Same assay, conditions: human umbilical cord cells, read-out: LC50

SMILES | CC50 at 24 h [µM]
C=C1C(=O)O[C@@H]2[C@H]3O[C@]3(C)CC/C=C(\C)CC[C@@H]12 | 42
C=C1C(=O)O[C@H]2[C@H]1C[C@H](OC(C(=O)OCC)c1ccc(C(F)(F)F)cc1)/C(C)=C/CC[C@@]1(C)O[C@@H]21 (stereo in doubt; 22a) | 7.3
C=C1C(=O)O[C@@H]2[C@@H]1CC/C(COC(C(=O)OCC)c1ccc(C(F)(F)F)cc1)=C/CC[C@]1(C)O[C@H]21 (stereo in doubt; 23b) | 8.8
C=C1C(=O)O[C@H]2[C@H]1C[C@H](OC(C(=O)OCc1ccccc1)c1ccccc1)/C(C)=C/CC[C@@]1(C)O[C@@H]21 (stereo in doubt; 25a) | 12.2
